Assay results reported in ChEMBL document CHEMBL3232712, “Antineoplastic agents. 595. Structural modifications of betulin and the X-ray crystal structure of an unusual betulin amine dimer” (2014).
Values after ≈ are worked out from the molar mass of the structure shown.

What was measured:
Assay type in all cases: functional
P388 = experiment: Cytotoxicity against mouse P388 cells after 48 hrs; settings: P388, 48 h, read-out: ED50 (the source's name)
How it was run: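 Murine P388 leukemia cells, counted by Coulter counter, were grown 24 h in Fisher medium with 10% horse serum, then exposed 48 h to serial compound dilutions. Cell numbers were determined with a Coulter particle counter, and ED50 was calculated for growth inhibition.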

[1] = Cytotoxicity against human BxPC3 cells after 48 hrs by SRB assay; settings: BXPC-3, 48 h
How it was run: (§1)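 Human tumour lines in RPMI1640 with 5% fetal bovine serum, trypsinized and counted by hemacytometer, seeded in 96-well plates and allowed 24 h before serial compound dilutions were added. After 48 h exposure, cells were fixed with trichloroacetic acid and stained with sulforhodamine B, and optical density was read. GI50 was taken as the concentration halving net protein increase.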

MCF7 = experiment: Cytotoxicity against human MCF7 cells after 48 hrs by SRB assay; settings: MCF7, 48 h; how it was run: as §1
SF-268 = experiment: Cytotoxicity against human SF268 cells after 48 hrs by SRB assay; settings: SF-268, 48 h; how it was run: as §1
NCI-H460 = experiment: Cytotoxicity against human NCI-H460 cells after 48 hrs by SRB assay; settings: NCI-H460, 48 h; how it was run: as §1
[2] = Cytotoxicity against human KM20L2 cells after 48 hrs by SRB assay; settings: KM-20L2, 48 h; how it was run: as §1
DU-145 = experiment: Cytotoxicity against human DU145 cells after 48 hrs by SRB assay; settings: DU-145, 48 h; how it was run: as §1

SMILES	EC50 (P388) [µg/mL]	GI50 [1] [µg/mL]	GI50 (MCF7) [µg/mL]	GI50 (SF-268) [µg/mL]	GI50 (NCI-H460) [µg/mL]	GI50 [2] [µg/mL]	GI50 (DU-145) [µg/mL]
C=C(C)[C@@H]1CC[C@]2(COC(C)=O)CC[C@]3(C)[C@H](CC[C@@H]4[C@@]5(C)CCC(=O)C(C)(C)[C@@H]5CC[C@]43C)[C@@H]12	0.12 (≈ 0.249 µM)	> 10	8 (≈ 16.6 µM)	10.6 (≈ 22 µM)	5.2 (≈ 10.8 µM)	12.7 (≈ 26.3 µM)	> 10
C=C(C)[C@@H]1CC[C@]2(COC(C)=O)CC[C@]3(C)[C@H](CC[C@@H]4[C@@]5(C)CC[C@H](O)C(C)(C)[C@@H]5CC[C@]43C)[C@@H]12	0.805 (≈ 1.66 µM)	4.1 (≈ 8.46 µM)	3 (≈ 6.19 µM)	4 (≈ 8.25 µM)	2.5 (≈ 5.16 µM)	5 (≈ 10.3 µM)	7.6 (≈ 15.7 µM)
CC1(C)CC[C@]23CC[C@]4(C)[C@H](CC[C@@H]5[C@@]6(C)CC(Br)C(=O)C(C)(C)[C@@H]6CC[C@]54C)[C@H]2[C@H]1OC3 (some centres undefined)	–	3.1 (≈ 5.97 µM)	5 (≈ 9.62 µM)	3.4 (≈ 6.54 µM)	2.9 (≈ 5.58 µM)	2.7 (≈ 5.2 µM)	6.7 (≈ 12.9 µM)
CC1(C)CC[C@]23CC[C@]4(C)[C@H](CC[C@@H]5[C@@]6(C)C=C(O)C(=O)C(C)(C)[C@@H]6CC[C@]54C)[C@H]2[C@H]1OC3	–	> 10	7.1 (≈ 15.6 µM)	> 10	8.8 (≈ 19.4 µM)	8 (≈ 17.6 µM)	9.3 (≈ 20.5 µM)
C=C(C)[C@@H]1CC[C@]2(COC(C)=O)CC[C@]3(C)[C@H](CC[C@@H]4[C@@]5(C)C[C@@H](Br)C(=O)C(C)(C)[C@@H]5CC[C@]43C)[C@@H]12	0.725 (≈ 1.29 µM)	3.1 (≈ 5.52 µM)	4.1 (≈ 7.3 µM)	10.1 (≈ 18 µM)	12.8 (≈ 22.8 µM)	9.6 (≈ 17.1 µM)	9 (≈ 16 µM)
C=C(C)[C@@H]1CC[C@]2(COC(C)=O)CC[C@]3(C)[C@H](CC[C@@H]4[C@@]5(C)C[C@H](Br)C(=O)C(C)(C)[C@@H]5CC[C@]43C)[C@@H]12	> 10	3.4 (≈ 6.05 µM)	3.2 (≈ 5.7 µM)	3.4 (≈ 6.05 µM)	2.8 (≈ 4.99 µM)	4.4 (≈ 7.83 µM)	6.1 (≈ 10.9 µM)
C=C(C)[C@@H]1CC[C@]2(COC(C)=O)CC[C@]3(C)[C@H](CC[C@@H]4[C@@]5(C)CC(Br)(Br)C(=O)C(C)(C)[C@@H]5CC[C@]43C)[C@@H]12	0.391 (≈ 0.61 µM)	1 (≈ 1.56 µM)	2.5 (≈ 3.9 µM)	4.4 (≈ 6.87 µM)	4.4 (≈ 6.87 µM)	4.2 (≈ 6.56 µM)	3.8 (≈ 5.93 µM)
C=C(C)[C@@H]1CC[C@]2(COC(C)=O)CC[C@]3(C)[C@H](CC[C@@H]4[C@@]5(C)CC(N=[N+]=[N-])C(=O)C(C)(C)[C@@H]5CC[C@]43C)[C@@H]12 (some centres undefined)	> 10	6.6 (≈ 12.6 µM)	5 (≈ 9.55 µM)	> 10	4.4 (≈ 8.4 µM)	4.2 (≈ 8.02 µM)	5.7 (≈ 10.9 µM)
C=C(C)[C@@H]1CC[C@]2(COC(C)=O)CC[C@]3(C)[C@H](CC[C@@H]4[C@@]5(C)C=C(N)C(=O)C(C)(C)[C@@H]5CC[C@]43C)[C@@H]12	> 10	7.9 (≈ 15.9 µM)	> 10	> 10	> 10	> 10	> 10
C=C(C)[C@@H]1CC[C@]2(COC(C)=O)CC[C@]3(C)[C@H](CC[C@@H]4[C@@]5(C)C=C(NC6=C[C@]7(C)[C@H]8CC[C@@H]9[C@H]%10[C@H](C(=C)C)CC[C@]%10(COC(C)=O)CC[C@@]9(C)[C@]8(C)CC[C@H]7C(C)(C)C6=O)C(=O)C(C)(C)[C@@H]5CC[C@]43C)[C@@H]12	> 10	> 10	> 10	> 10	> 10	> 10	> 10
C=C(C)[C@@H]1CC[C@]2(COC(C)=O)CC[C@]3(C)[C@H](CC[C@@H]4[C@@]5(C)CC(=O)C(O)C(C)(C)[C@@H]5CC[C@]43C)[C@@H]12 (some centres undefined)	> 10	9.1 (≈ 18.2 µM)	5.8 (≈ 11.6 µM)	6.1 (≈ 12.2 µM)	8 (≈ 16 µM)	5.9 (≈ 11.8 µM)	> 10
C=C(C)[C@@H]1CC[C@]2(COC(C)=O)CC[C@]3(C)[C@H](CC[C@@H]4[C@@]5(C)CC6=NC(C)(C)N=C6C(C)(C)[C@@H]5CC[C@]43C)[C@@H]12	–	14.5 (≈ 27.1 µM)	11.2 (≈ 20.9 µM)	> 10	> 10	> 10	> 10
C=C(C)[C@@H]1CC[C@]2(CO)CC[C@]3(C)[C@H](CC[C@@H]4[C@@]5(C)CC6=NC(C)(C)N=C6C(C)(C)[C@@H]5CC[C@]43C)[C@@H]12	–	1.9 (≈ 3.86 µM)	2 (≈ 4.06 µM)	6.9 (≈ 14 µM)	2.8 (≈ 5.68 µM)	4.9 (≈ 9.94 µM)	5.8 (≈ 11.8 µM)
CC1(C)CC[C@]23CC[C@]4(C)[C@H](CC[C@@H]5[C@@]6(C)CCC(=O)C(C)(C)[C@@H]6CC[C@]54C)[C@H]2[C@H]1OC3	–	> 10	> 10	> 10	> 10	> 10	> 10
CC1(C)CC[C@]23CC[C@]4(C)[C@H](CC[C@@H]5[C@@]6(C)CC(N=[N+]=[N-])C(=O)C(C)(C)[C@@H]6CC[C@]54C)[C@H]2[C@H]1OC3 (some centres undefined)	–	3.1 (≈ 6.44 µM)	4.7 (≈ 9.76 µM)	8.7 (≈ 18.1 µM)	3.8 (≈ 7.89 µM)	7.9 (≈ 16.4 µM)	4.5 (≈ 9.34 µM)
CC1(C)CC[C@]23CC[C@]4(C)[C@H](CC[C@@H]5[C@@]6(C)C=C(N)C(=O)C(C)(C)[C@@H]6CC[C@]54C)[C@H]2[C@H]1OC3	–	10.8 (≈ 23.8 µM)	11.2 (≈ 24.7 µM)	> 10	> 10	> 10	> 10
CC1(C)CC[C@]23CC[C@]4(C)[C@H](CC[C@@H]5[C@@]6(C)C=C(NC7=C[C@]8(C)[C@H]9CC[C@@H]%10[C@H]%11[C@H]%12OC[C@@]%11(CCC%12(C)C)CC[C@@]%10(C)[C@]9(C)CC[C@H]8C(C)(C)C7=O)C(=O)C(C)(C)[C@@H]6CC[C@]54C)[C@H]2[C@H]1OC3	–	> 10	> 10	> 10	> 10	> 10	> 10
C=C(C)[C@@H]1CC[C@]2(C(=O)OC)CC[C@]3(C)[C@H](CC[C@@H]4[C@@]5(C)CC(=O)CC(C)(C)[C@@H]5CC[C@]43C)[C@@H]12	> 10	8.2 (≈ 17.5 µM)	11.6 (≈ 24.7 µM)	> 10	13.1 (≈ 27.9 µM)	> 10	> 10
C=C(C)[C@@H]1CC[C@]2(C(=O)OC)CC[C@]3(C)[C@H](CC[C@@H]4[C@@]5(C)C=C(N6CCOCC6)C(=O)C(C)(C)[C@@H]5CC[C@]43C)[C@@H]12	–	3.9 (≈ 7.07 µM)	6.1 (≈ 11.1 µM)	> 10	4.4 (≈ 7.97 µM)	> 10	> 10
C=C(C)[C@@H]1CC[C@]2(COC(C)=O)CC[C@]3(C)[C@H](CC[C@@H]4[C@@]5(C)CC[C@H](OC(C)=O)C(C)(C)[C@@H]5CC[C@]43C)[C@@H]12 [BETULIN DIACETATE]	0.806	> 10	> 10	> 10	> 10	> 10	> 10
C=C(C)[C@@H]1CC[C@]2(CO)CC[C@]3(C)[C@H](CC[C@@H]4[C@@]5(C)CC[C@H](O)C(C)(C)[C@@H]5CC[C@]43C)[C@@H]12 [BETULIN]	–	9.3 (≈ 21 µM)	> 10	> 10	7.4 (≈ 16.7 µM)	> 10	> 10
C=C(C)[C@@H]1CC[C@]2(C(=O)OC)CC[C@]3(C)[C@H](CC[C@@H]4[C@@]5(C)CCC(=O)C(C)(C)[C@@H]5CC[C@]43C)[C@@H]12 [METHYL BETULONATE]	> 10	2.4 (≈ 5.12 µM)	2.7 (≈ 5.76 µM)	2.7 (≈ 5.76 µM)	2.3 (≈ 4.91 µM)	2.2 (≈ 4.69 µM)	2.3 (≈ 4.91 µM)
